The source made the active and inactive calls.

Series [1] relates to Mus musculus. The series is described as follows: Analgesic activity in mouse assessed as decrease in time of paw licking during phase 1 at 33 mg/kg, ip measured for 5 mins by formalin test relative to control. Type of series: functional. Set-up: scale not given: the % may be the effect or the level left. The method, boiled down:
(§1)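 Formalin test in mice: 20 μL of 5% formalin injected intraplantarly into the right hind paw. Each mouse was observed alone in a glass beaker for 30 min. Time (s) spent licking or biting the injected paw was recorded at 0–5 min (acute phase) and 15–30 min (inflammatory phase).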

The subject of series [2] is Mus musculus. The series is described as follows: Anticonvulsant activity in mouse assessed as increase in electroconvulsive threshold at 20 mg/kg, ip by maximal electroshock seizure threshold test relative to control. Type of series: functional. Background: In the maximal electroshock model the usual endpoint is tonic extension of the hind limbs.
Series [3] has as its system Mus musculus. The series is described as follows: Toxicity in mouse assessed as effect on spontaneous activity at 33 mg/kg, ip measured for 30 mins by photoresistor actometer relative to control. The class given is organism-based. The conditions noted are these: in vivo, 0.5 h. The procedure, abridged: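 Mice dosed ip; locomotor activity by photoresistor actometers counting light-beam interruptions. Each mouse was habituated 30 min in a cage, then crossings were counted over a 30 min session. Data are mean ± SEM and % change vs control; unpaired t test.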

Series [4] relates to Mus musculus. The series is described as follows: Neurotoxicity in mouse assessed as motor impairment by measuring time of escaping from chimney at 33 mg/kg, ip measured for 60 secs (reference value: 8.87 +/- 1.79 secs). Type of series: toxicity, organism-based. The conditions noted are these: in vivo, 1 min. The procedure, abridged: (§2)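 Mice dosed ip; trained, selected animals placed in a horizontal tube 25 cm long and 2.5 cm in diameter, then tube reversed so mice must climb out backward. Read-outs: escape time (s) ± SEM and % animals losing coordination versus control. Unpaired t test.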

The nature of series [5]: Neurotoxicity in ip dosed mouse assessed as motor impairment measured for one min by rotarod test. The class given is toxicity, organism-based. The conditions noted are these: in vivo. The procedure, abridged: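 Mice trained on an accelerating rotarod, then tested at least 24 h later after ip pretreatment, on a rod turning at 10 rpm. Neurotoxicity was scored as failure to stay on the rod for one minute. Read-out is mice impaired over mice tested.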
On the technique in general: The rotarod test checks motor coordination on a turning rod.

In series [6] the test system is Mus musculus. Put plainly: Analgesic activity in mouse assessed as decrease in time of paw licking during phase 2 at 33 mg/kg, ip measured for 15 to 30 mins by formalin test relative to control. Further details: scale not given: the % may be the effect or the level left. Type of series: functional. The procedure, abridged: as §1
The test system of series [7] is Mus musculus. The series is described as follows: Toxicity in mouse at 100 mg/kg, ip measured during maximal electroshock seizure test. The class given is organism-based. The conditions noted are these: in vivo.
In series [8] the test system is Mus musculus. Put plainly: Toxicity in mouse at 60 mg/kg, ip measured during maximal electroshock seizure test. The conditions noted are these: in vivo. The class given is organism-based.
Series [9] deals with Mus musculus. Put plainly: Anticonvulsant activity in mouse assessed as protection against maximal electroshock-induced seizures at 100 mg/kg, ip. The class given is functional, organism-based. The procedure, abridged:
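Mice dosed ip; maximal seizures induced by auricular electroshock (25 mA, 500 V, 50 Hz, 0.2 s). Endpoint: hind-limb tonic extension; animals without it scored protected. Read-out is number protected over number tested.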

The test system of series [10] is Mus musculus. Put plainly: Anticonvulsant activity in mouse assessed as protection against subcutaneous pentylenetetrazole-induced seizures by measuring latency time of tonic seizures at 80 mg/kg, ip measured for 30 mins post pentylenetetrazole challenge at 0.5 hrs after compound dosing (reference value: 562.8 to 614.9 secs). Type of series: functional.
The test system of series [11] is Mus musculus. Put plainly: Anticonvulsant activity in ip dosed mouse assessed as protection against maximal electroshock-induced seizures. Type of series: functional. The method, boiled down:
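Mice were dosed ip. Maximal seizures were induced by auricular electrodes (25 mA, 500 V, 50 Hz, 0.2 s). Absence of hind-limb tonic extension counted as protection. […] Motor impairment was scored on a 10 rpm rotarod, giving TD50 the same way.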

In series [12] the test system is Mus musculus. Put plainly: Anticonvulsant activity in mouse assessed as protection against subcutaneous pentylenetetrazole-induced seizures at 80 mg/kg, ip measured for 30 mins post pentylenetetrazole challenge at 0.5 hrs after compound dosing relative to control. The class given is functional.
Series [13] has as its system Mus musculus. The series is described as follows: Anticonvulsant activity in mouse assessed as current strength required to induce tonic hind-limb extension in 50% of the animals at 20 mg/kg, ip by maximal electroshock seizure threshold test (reference value: 6.05 to 8.13 mA). Type of series: functional.
In series [14] the test system is Mus musculus. The series is described as follows: Neurotoxicity in mouse assessed as motor impairment by measuring loss of coordination at 33 mg/kg, ip measured for 60 secs by chimney test relative to control. The class given is toxicity, organism-based. The conditions noted are these: in vivo, 1 min. The method, boiled down:
as §2

Series [15] in a line: Protection index, ratio of TD50 for neurotoxicity in ip dosed mouse by rotarod test to ED50 for anticonvulsant activity in mouse by maximal electroshock seizure test. The conditions noted are these: in vivo, read-out: Ratio TD50/ED50. The class given is toxicity, organism-based.

By TD50 is commonly meant the dose at which the toxic effect under study appears in half of the subjects. As usually defined, the ED50 is the dose at which the effect has come halfway, by size or by number of responders. As for `Cc1cccc(OCCOCCN[C@H]2CCCC[C@@H]2O)c1C` (racemic), the Activity is recorded as 25.47% in the series on Mus musculus [1]; 3.42% in the series on Mus musculus [3]; 70.13% in the series on Mus musculus [6]; “Non-Toxic” in the series with Mus musculus [7]; “Non-Toxic” in the series with Mus musculus [8]; 2.05% with Mus musculus [12]. For the same molecule, the Activity with Mus musculus [13] is listed as 7.01 mA; with Mus musculus [14], 0%. Besides, in the series on Mus musculus [2], the outcome was inactive. The values for the Time with Mus musculus [4] and in the series with Mus musculus [10] were 4.13 s and 596 s, respectively. In addition, in [5], the TD50 at 1 min was found to be 47.4 mg/kg. Further, the result with Mus musculus [9] was Active. In addition, the ED50 with Mus musculus [11] worked out at 32.9 mg/kg. Further, in series [15], the selectivity ratio was 1.44.
